Data reported in article PMC10951545 (Heliyon, 2024).
Where a SMILES comes first, the peptide text is derived from it. Bridges are numbered along the chain shown (N, C = ends). [ ]: non-standard residue; d: D form. The star is where a group is joined. X1 = CC[C@H](C)CCCCC(=O)*; Dab = NCC[C@H](N)C(=O)O

How the values were obtained:
[1] = tested on: ventilator-associated pneumonia caused by multidrug-resistant bacteria; assay: Evaluation of clinical efficacy; assay type: in vivo, patients; conditions: control group (polymyxin B alone), n = 28
Complications = assay type: in vivo; conditions: number of patients (%)
Procedure, shortened: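 ICU patients with severe pulmonary infection were given IV polymyxin B sulfate as an approx. 1 h drip (loading 15,000 U/Kg, then 20,000 U/Kg/d in two doses), either alone or with CVVH (35 ml/kg/h, blood flow 200 ml/min). The incidence of skin pigmentation, nephrotoxicity and 28-day mortality was recorded per group, and the groups were compared.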

[2] = control group (polymyxin B alone), n = 28
[3] = observation group (polymyxin B + CRRT), n = 7

Compound: CC[C@H](C)CCCCC(=O)N[C@@H](CCN)C(=O)N[C@H](C(=O)N[C@@H](CCN)C(=O)N[C@H]1CCNC(=O)[C@H]([C@@H](C)O)NC(=O)[C@H](CCN)NC(=O)[C@H](CCN)NC(=O)[C@H](CC(C)C)NC(=O)[C@@H](Cc2ccccc2)NC(=O)[C@H](CCN)NC1=O)[C@@H](C)O [polymyxin B] (X1-[Dab]T[Dab][Dab][Dab][dF]L[Dab][Dab]T; lactam 4-C)
- response rate [1]: 50.00%
- 28-day mortality (Complications; [2]): 8 (28.57)
- Nephrotoxicity (Complications; [2]): 6 (21.43)
- Skin pigmentation (Complications; [2]): 3 (10.71)
- 28-day mortality (Complications; [3]): 4 (57.14)
- Nephrotoxicity (Complications; [3]): 1 (14.29)
- Skin pigmentation (Complications; [3]): 2 (28.57)
